Test results as given in ChEMBL document CHEMBL4330094, “Potent Metabolic Sialylation Inhibitors Based on C-5-Modified Fluorinated Sialic Acids” (J Med Chem, 2019).
Activity calls are given as the source filed them. No cut-off for these calls is given here.

tested on: B16-F10; test: Effect on total cell surface glycosylation in mouse B16F10 cells assessed as inhibition of biotinylated GSL1-lectin binding at 102.4 uM after 3 days by flow cytometry; type: cell-based; conditions: b16-f10, 72 h
How it was run: (§1)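 B16-F10 cells were exposed 3 days to 102.4 µM compound or DMSO. Staining used biotinylated lectins (AAL 5, PNA 5, GSL-I 1, LCA 1, PHA-L 1, PSA 1, SJA 1, WGA 1 µg/ml) in carbo-free blocking buffer with 1 mM CaCl and 1 mM MgCl for 45-60 min at 4 °C, then streptavidin-PE for 20 min at 4 °C. Flow cytometry read-out was MFI, mean ± SEM from two independent experiments.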

SMILES	Activity
C#CCCC(=O)N[C@H]1[C@H]([C@H](OC(C)=O)[C@@H](COC(C)=O)OC(C)=O)OC(OC(C)=O)(C(=O)OC)[C@H](F)[C@@H]1OC(C)=O (stereo not given in full)	Non-Toxic

tested on: B16-F10; test: Effect on total cell surface glycosylation in mouse B16F10 cells assessed as inhibition of biotinylated PSA-lectin binding at 102.4 uM after 3 days by flow cytometry; type: cell-based; conditions: b16-f10, 72 h; how it was run: as §1

SMILES	Activity
C#CCCC(=O)N[C@H]1[C@H]([C@H](OC(C)=O)[C@@H](COC(C)=O)OC(C)=O)OC(OC(C)=O)(C(=O)OC)[C@H](F)[C@@H]1OC(C)=O (stereo not given in full)	Non-Toxic

tested on: B16-F10; test: Effect on total cell surface glycosylation in mouse B16F10 cells assessed as inhibition of biotinylated SJA-lectin binding at 102.4 uM after 3 days by flow cytometry; type: cell-based; conditions: b16-f10, 72 h; how it was run: as §1

SMILES	Activity
C#CCCC(=O)N[C@H]1[C@H]([C@H](OC(C)=O)[C@@H](COC(C)=O)OC(C)=O)OC(OC(C)=O)(C(=O)OC)[C@H](F)[C@@H]1OC(C)=O (stereo not given in full)	Non-Toxic

tested on: B16-F10; test: Relative inhibitory potency, ratio of SiaFAc to compound EC50 for inhibition of sialyltransferase in mouse B16-F10 cells; type: cell-based; conditions: not given

SMILES	Ratio EC50
C#CCCC(=O)N[C@H]1[C@H]([C@H](OC(C)=O)[C@@H](COC(C)=O)OC(C)=O)OC(OC(C)=O)(C(=O)OC)[C@H](F)[C@@H]1OC(C)=O (stereo not given in full)	1

tested on: B16-F10; test: Effect on total cell surface glycosylation in mouse B16F10 cells assessed as inhibition of biotinylated PHA-L lectin binding at 102.4 uM after 3 days by flow cytometry; type: cell-based; conditions: b16-f10, 72 h; how it was run: as §1

SMILES	Activity
C#CCCC(=O)N[C@H]1[C@H]([C@H](OC(C)=O)[C@@H](COC(C)=O)OC(C)=O)OC(OC(C)=O)(C(=O)OC)[C@H](F)[C@@H]1OC(C)=O (stereo not given in full)	Non-Toxic

tested on: not listed separately; test: Inhibition of sialyltransferase in mouse B16F10 cells assessed as decrease in lectin binding after 3 days by biotinylated MAL2 lectin and streptavidin-PE based flow cytometry; type: cell-based; conditions: not given
How it was run: (§2)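 Each cell line was incubated 3 days with increasing compound concentrations or equivalent DMSO. Cells were stained with biotinylated MALII (5 µg/ml) in carbo-free blocking buffer with 1 mM CaCl/MgCl for 45-60 min at 4 °C, washed in PBS/1% BSA/0.02% azide, then stained with streptavidin-PE for 20 min at 4 °C. For flow cytometry, MFI was normalized to control as % lectin binding.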

EC50	SMILES
40.6 µM	C#CCCC(=O)N[C@H]1[C@H]([C@H](OC(C)=O)[C@@H](COC(C)=O)OC(C)=O)OC(OC(C)=O)(C(=O)OC)[C@H](F)[C@@H]1OC(C)=O (stereo not given in full)

tested on: not listed separately; test: Inhibition of sialyltransferase in HEK293 cells assessed as decrease in lectin binding after 3 days by biotinylated MAL2 lectin and streptavidin-PE based flow cytometry; type: cell-based, Homo sapiens; conditions: not given; how it was run: as §2

EC50	SMILES
26.2 µM	C#CCCC(=O)N[C@H]1[C@H]([C@H](OC(C)=O)[C@@H](COC(C)=O)OC(C)=O)OC(OC(C)=O)(C(=O)OC)[C@H](F)[C@@H]1OC(C)=O (stereo not given in full)

tested on: B16-F10; test: Effect on total cell surface glycosylation in mouse B16F10 cells assessed as inhibition of biotinylated WGA-lectin binding at 102.4 uM after 3 days by flow cytometry; type: cell-based; conditions: b16-f10, 72 h; how it was run: as §1

SMILES	Activity
C#CCCC(=O)N[C@H]1[C@H]([C@H](OC(C)=O)[C@@H](COC(C)=O)OC(C)=O)OC(OC(C)=O)(C(=O)OC)[C@H](F)[C@@H]1OC(C)=O (stereo not given in full)	Non-Toxic

tested on: not listed separately; test: Inhibition of sialyltransferase in human HeLa cells assessed as decrease in lectin binding after 3 days by biotinylated MAL2 lectin and streptavidin-PE based flow cytometry; type: cell-based; conditions: not given; how it was run: as §2

EC50	SMILES
62.3 µM	C#CCCC(=O)N[C@H]1[C@H]([C@H](OC(C)=O)[C@@H](COC(C)=O)OC(C)=O)OC(OC(C)=O)(C(=O)OC)[C@H](F)[C@@H]1OC(C)=O (stereo not given in full)

tested on: not listed separately; test: Inhibition of sialyltransferase in mouse 9464D cells assessed as decrease in lectin binding after 3 days by biotinylated MAL2 lectin and streptavidin-PE based flow cytometry; type: cell-based; conditions: not given; how it was run: as §2

EC50	SMILES
> 102 µM	C#CCCC(=O)N[C@H]1[C@H]([C@H](OC(C)=O)[C@@H](COC(C)=O)OC(C)=O)OC(OC(C)=O)(C(=O)OC)[C@H](F)[C@@H]1OC(C)=O (stereo not given in full)

tested on: B16-F10; test: Effect on total cell surface glycosylation in mouse B16F10 cells assessed as inhibition of biotinylated AAL-lectin binding at 102.4 uM after 3 days by flow cytometry; type: cell-based; conditions: b16-f10, 72 h; how it was run: as §1

SMILES	Activity
C#CCCC(=O)N[C@H]1[C@H]([C@H](OC(C)=O)[C@@H](COC(C)=O)OC(C)=O)OC(OC(C)=O)(C(=O)OC)[C@H](F)[C@@H]1OC(C)=O (stereo not given in full)	Non-Toxic

tested on: B16-F10; test: Effect on total cell surface glycosylation in mouse B16F10 cells assessed as inhibition of biotinylated LCA-lectin binding at 102.4 uM after 3 days by flow cytometry; type: cell-based; conditions: b16-f10, 72 h; how it was run: as §1

SMILES	Activity
C#CCCC(=O)N[C@H]1[C@H]([C@H](OC(C)=O)[C@@H](COC(C)=O)OC(C)=O)OC(OC(C)=O)(C(=O)OC)[C@H](F)[C@@H]1OC(C)=O (stereo not given in full)	Non-Toxic

tested on: B16-F10; test: Effect on total cell surface glycosylation in mouse B16F10 cells assessed as inhibition of biotinylated PNA lectin binding at 102.4 uM after 3 days by flow cytometry; type: cell-based; conditions: b16-f10, 72 h; how it was run: as §1

SMILES	Activity
C#CCCC(=O)N[C@H]1[C@H]([C@H](OC(C)=O)[C@@H](COC(C)=O)OC(C)=O)OC(OC(C)=O)(C(=O)OC)[C@H](F)[C@@H]1OC(C)=O (stereo not given in full)	Non-Toxic

tested on: B16-F10; test: Cytotoxicity against mouse B16F10 cells assessed as reduction in metabolic activity at <51.2 uM after 3 days by MTT assay; type: ADME, cell-based; conditions: b16-f10, 72 h

SMILES	Activity
C#CCCC(=O)N[C@H]1[C@H]([C@H](OC(C)=O)[C@@H](COC(C)=O)OC(C)=O)OC(OC(C)=O)(C(=O)OC)[C@H](F)[C@@H]1OC(C)=O (stereo not given in full)	Non-Toxic

tested on: B16-F10; test: Inhibition of sialyltransferase in mouse B16-F10 cells assessed as recovery time for sialylation at 25.6 uM pretreated for 3 days followed by washing and re-seeding and measured after 6 days by biotinylated MAL2 lectin-based flow cytometry; type: cell-based; conditions: not given
How it was run: (§3)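 B16-F10 cells were pretreated 3 days with 25.6 or 51.2 µM compound or DMSO, washed, reseeded, and sampled daily for 6 days. They were stained with biotinylated MALII (5 µg/ml, 45-60 min, 4 °C) plus streptavidin-PE. Flow cytometry MFI was normalized to control as % lectin binding.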

SMILES	sialylation recovery time
C#CCCC(=O)N[C@H]1[C@H]([C@H](OC(C)=O)[C@@H](COC(C)=O)OC(C)=O)OC(OC(C)=O)(C(=O)OC)[C@H](F)[C@@H]1OC(C)=O (stereo not given in full)	Active

tested on: B16-F10; test: Inhibition of sialyltransferase in mouse B16-F10 cells assessed as recovery time for sialylation at 51.2 uM pretreated for 3 days followed by washing and re-seeding and measured after 6 days by biotinylated MAL2 lectin-based flow cytometry; type: cell-based; conditions: not given; how it was run: as §3

SMILES	TIME
C#CCCC(=O)N[C@H]1[C@H]([C@H](OC(C)=O)[C@@H](COC(C)=O)OC(C)=O)OC(OC(C)=O)(C(=O)OC)[C@H](F)[C@@H]1OC(C)=O (stereo not given in full)	48 to 72 h

tested on: B16-F10; test: Cytotoxicity against mouse B16F10 cells assessed as reduction in metabolic activity at 204.8 uM after 3 days by MTT assay; type: ADME, cell-based; conditions: b16-f10, 72 h

SMILES	Activity
C#CCCC(=O)N[C@H]1[C@H]([C@H](OC(C)=O)[C@@H](COC(C)=O)OC(C)=O)OC(OC(C)=O)(C(=O)OC)[C@H](F)[C@@H]1OC(C)=O (stereo not given in full)	Non-Toxic

tested on: not listed separately; test: Inhibition of sialyltransferase in mouse EL4 cells assessed as decrease in lectin binding after 3 days by biotinylated MAL2 lectin and streptavidin-PE based flow cytometry; type: cell-based; conditions: not given; how it was run: as §2

EC50	SMILES
> 102 µM	C#CCCC(=O)N[C@H]1[C@H]([C@H](OC(C)=O)[C@@H](COC(C)=O)OC(C)=O)OC(OC(C)=O)(C(=O)OC)[C@H](F)[C@@H]1OC(C)=O (stereo not given in full)

target: N-acylneuraminate cytidylyltransferase (Mus musculus, UniProt Q99KK2); test: Prodrug activation in mouse B16F10 cells assessed as CMAS-mediated CMP-SiaFR levels at 51.2 uM after 1 to 24 hrs using fluorinated compounds by reverse-phase ion pairing chromatography/triple quadrupole mass spectrometric analysis; type: cell-based; conditions: not given
How it was run: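 B16-F10 cells were incubated 1, 2, 4, 8 or 24 h with 51.2 µM fluorinated analogue or DMSO. Cells were washed with ammonium carbonate buffer (pH 7.4) and snap-frozen in liquid nitrogen. Extraction was twice for 3 min with cold 40% acetonitrile/40% methanol/20% water, followed by centrifugation for 3 min and vacuum drying.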

N-acylneuraminate cytidylyltransferase, sequence (Q99KK2 whole entry): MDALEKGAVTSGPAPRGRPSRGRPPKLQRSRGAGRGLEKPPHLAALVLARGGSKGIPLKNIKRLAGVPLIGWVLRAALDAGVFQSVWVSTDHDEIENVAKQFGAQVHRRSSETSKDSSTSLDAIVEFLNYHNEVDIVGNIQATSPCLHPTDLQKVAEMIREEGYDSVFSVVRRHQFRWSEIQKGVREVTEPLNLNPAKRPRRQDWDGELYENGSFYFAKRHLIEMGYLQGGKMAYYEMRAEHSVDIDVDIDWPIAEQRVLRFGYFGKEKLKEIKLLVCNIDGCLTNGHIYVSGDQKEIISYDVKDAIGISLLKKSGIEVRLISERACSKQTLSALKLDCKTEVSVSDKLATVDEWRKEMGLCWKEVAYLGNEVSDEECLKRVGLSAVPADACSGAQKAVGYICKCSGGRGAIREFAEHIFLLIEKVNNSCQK

Drug metabolism	SMILES
Metabolite_Detected	C#CCCC(=O)N[C@H]1[C@H]([C@H](OC(C)=O)[C@@H](COC(C)=O)OC(C)=O)OC(OC(C)=O)(C(=O)OC)[C@H](F)[C@@H]1OC(C)=O (stereo not given in full)

tested on: not listed separately; test: Inhibition of sialyltransferase in human THP1 cells assessed as decrease in lectin binding after 3 days by biotinylated MAL2 lectin and streptavidin-PE based flow cytometry; type: cell-based; conditions: not given; how it was run: as §2

EC50	SMILES
10.4 µM	C#CCCC(=O)N[C@H]1[C@H]([C@H](OC(C)=O)[C@@H](COC(C)=O)OC(C)=O)OC(OC(C)=O)(C(=O)OC)[C@H](F)[C@@H]1OC(C)=O (stereo not given in full)
